In ChEMBL document CHEMBL1124145, “Dinucleotide analogues as inhibitors of thymidine kinase, thymidylate kinase, and ribonucleotide reductase” (J Med Chem, 1988) one finds IC50 data, which are given here for nine compounds.

Holding throughout (format): cell-based
Experiment [1] addresses T1, Thymidylate kinase (Homo sapiens, UniProt P23919).
T1 sequence (P23919 whole entry): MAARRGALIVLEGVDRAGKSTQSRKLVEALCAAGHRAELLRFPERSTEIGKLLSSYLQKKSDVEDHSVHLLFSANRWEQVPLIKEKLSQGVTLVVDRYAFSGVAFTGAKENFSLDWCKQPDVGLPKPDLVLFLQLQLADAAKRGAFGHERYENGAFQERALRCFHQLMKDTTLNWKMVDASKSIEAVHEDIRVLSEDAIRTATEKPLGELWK
Description: Concentration required to reduce Thymidylate kinase rate by 50% in human blast cells. An outline of the steps: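 Enzyme: dialyzed extract of blast cells from an acute myeloid leukemia patient. Data were fitted by nonlinear least-squares regression to response = a + b ln[inhibitor], error weighting 1/(γ+γ)^2, and the IC50 was derived from the fit.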

Experiment [2] can be described thus: Concentration required to reduce Ribonucleotide reductase rate by 50% in L1210 cells. The gist of the method:
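Enzyme: crude L1210 extract brought to pH 5.2 with 1 M acetic acid; the precipitate was dissolved in 50 mM Tris-HCl pH 8.0. CDP reductase activity was measured by a published method. Data were fitted by nonlinear least-squares regression to response = a + b ln[inhibitor] with weighted error, and the IC50 was taken from the fit.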

A short description of experiment [3]: Concentration required to reduce thymidine kinase rate by 50% in L1210 cells. An outline of the steps: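 Cytoplasmic isoenzyme affinity-purified from L1210 cells. Reaction: 1 mM ATP, 1 mM MgCl2, 10 μM [3H]thymidine (150 μCi/μmol), 5% sucrose, 40 mM Tris pH 7.8. Inhibitor ranged 0-500 μM. Inhibitor concentrations were verified by UV absorbance at 260 nm.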

The structures appear in SMILES notation. A value given as a limit tells only on which side of the number the result lay.

Take `Nc1ncnc2c1ncn2C1O[C@H](COP(=O)(O)OP(=O)(O)OP(=O)(O)OP(=O)(O)OP(=O)(O)OC[C@H]2OC(n3cnc4c(N)ncnc43)[C@H](O)[C@@H]2O)[C@@H](O)[C@H]1O` (some centres undefined): the IC50 (commonly the point on the concentration scale where inhibition reaches its midpoint) in experiment [1] was greater than 1000 µM.
Regarding `Cc1cn(C2C[C@H](O)[C@@H](COP(=O)(O)CP(=O)(O)OP(=O)(O)OP(=O)(O)OC[C@H]3OC(n4cnc5c(N)ncnc54)[C@H](O)[C@@H]3O)O2)c(=O)[nH]c1=O` (some centres undefined), the values for the IC50 in experiment [2], in experiment [1] and in experiment [3] were 300 µM, 340 µM and 17 µM, respectively.
As to `Cc1cn([C@H]2C[C@H](O)[C@@H](CO[P@@](=O)(O)O[P@@](=O)(O)O[P@@](=O)(O)O[P@@](=O)(O)OC[C@H]3O[C@@H](n4cnc5c(N)ncnc54)[C@H](O)[C@@H]3O)O2)c(=O)[nH]c1=O`, the 50% inhibitory concentration (IC50) in experiment [2] was 77 µM; in experiment [1], 290 µM; in experiment [3], 15 µM.
Taken in the same sequence, the figures for `Cc1cn(C2C[C@H](O)[C@@H](COP(=O)(O)CP(=O)(O)OP(=O)(O)OP(=O)(O)OP(=O)(O)OP(=O)(O)OC[C@H]3OC(n4cnc5c(N)ncnc54)[C@H](O)[C@@H]3O)O2)c(=O)[nH]c1=O` (some centres undefined) were 230 µM, 4 µM and 19.7 µM.
For `Cc1cn([C@H]2C[C@H](O)[C@@H](COP(=O)(O)OP(=O)(O)OP(=O)(O)OP(=O)(O)OP(=O)(O)OC[C@H]3O[C@@H](n4cnc5c(N)ncnc54)[C@H](O)[C@@H]3O)O2)c(=O)[nH]c1=O`, in that order: 14 µM, 8 µM and 2.5 µM.
Regarding `Cc1cn(C2C[C@H](O)[C@@H](COP(=O)(O)OP(=O)(O)OP(=O)(O)OP(=O)(O)OP(=O)(O)OP(=O)(O)OC[C@H]3OC(n4cnc5c(N)ncnc54)[C@H](O)[C@@H]3O)O2)c(=O)[nH]c1=O` (some centres undefined), the IC50 in experiment [2] amounted to 20 µM; in experiment [1], 6 µM.
Consider `Cc1cn(C2C[C@H](O)[C@@H](COP(=O)(O)CP(=O)(O)OP(=O)(O)OP(=O)(O)OP(=O)(O)OC[C@H]3OC(n4cnc5c(N)ncnc54)[C@H](O)[C@@H]3O)O2)c(=O)[nH]c1=O` (some centres undefined), for which the IC50 in experiment [2] is 130 µM; in experiment [1] it was 6 µM; in experiment [3], 9.2 µM.
For `Cc1cn(C2C[C@H](O)[C@@H](COP(=O)(O)CP(=O)(O)OP(=O)(O)OC[C@H]3OC(n4cnc5c(N)ncnc54)[C@H](O)[C@@H]3O)O2)c(=O)[nH]c1=O` (some centres undefined), in that order: 460 µM, 730 µM and greater than 500 µM.
Take `Cc1cn(C2C[C@H](O)[C@@H](COP(=O)(O)OP(=O)(O)OP(=O)(O)OC[C@H]3OC(n4cnc5c(N)ncnc54)[C@H](O)[C@@H]3O)O2)c(=O)[nH]c1=O` (some centres undefined): the IC50 in experiment [2] is greater than 500 µM; in experiment [1] it was 1230 µM; in experiment [3], greater than 500 µM.
